In ChEMBL document CHEMBL3421533, “The Discovery of Orally Bioavailable Tyrosine Threonine Kinase (TTK) Inhibitors: 3-(4-(heterocyclyl)phenyl)-1H-indazole-5-carboxamides as Anticancer Agents” (J Med Chem, 2015):
pIC50: −log10 of the molar value. Calls of active or inactive are those of the source. The calls are words filed in the database; no cut-off is given here.

Columns and labels:
[1] = Antitumor activity against human HCT116 cells xenografted in nude mouse assessed as tumor growth inhibition at 30 mg/kg, po qd administered for 21 days measured on day 22 relative to vehicle-treated control; assay type: functional; details: HCT-116, read-out: TGI
[2] = biological target: T1, Dual specificity protein kinase TTK (Homo sapiens, UniProt P33981); assay: Inhibition of TTK (unknown origin) using p38 MAPK as substrate by fluorescence assay
T1 sequence (P33981 whole entry): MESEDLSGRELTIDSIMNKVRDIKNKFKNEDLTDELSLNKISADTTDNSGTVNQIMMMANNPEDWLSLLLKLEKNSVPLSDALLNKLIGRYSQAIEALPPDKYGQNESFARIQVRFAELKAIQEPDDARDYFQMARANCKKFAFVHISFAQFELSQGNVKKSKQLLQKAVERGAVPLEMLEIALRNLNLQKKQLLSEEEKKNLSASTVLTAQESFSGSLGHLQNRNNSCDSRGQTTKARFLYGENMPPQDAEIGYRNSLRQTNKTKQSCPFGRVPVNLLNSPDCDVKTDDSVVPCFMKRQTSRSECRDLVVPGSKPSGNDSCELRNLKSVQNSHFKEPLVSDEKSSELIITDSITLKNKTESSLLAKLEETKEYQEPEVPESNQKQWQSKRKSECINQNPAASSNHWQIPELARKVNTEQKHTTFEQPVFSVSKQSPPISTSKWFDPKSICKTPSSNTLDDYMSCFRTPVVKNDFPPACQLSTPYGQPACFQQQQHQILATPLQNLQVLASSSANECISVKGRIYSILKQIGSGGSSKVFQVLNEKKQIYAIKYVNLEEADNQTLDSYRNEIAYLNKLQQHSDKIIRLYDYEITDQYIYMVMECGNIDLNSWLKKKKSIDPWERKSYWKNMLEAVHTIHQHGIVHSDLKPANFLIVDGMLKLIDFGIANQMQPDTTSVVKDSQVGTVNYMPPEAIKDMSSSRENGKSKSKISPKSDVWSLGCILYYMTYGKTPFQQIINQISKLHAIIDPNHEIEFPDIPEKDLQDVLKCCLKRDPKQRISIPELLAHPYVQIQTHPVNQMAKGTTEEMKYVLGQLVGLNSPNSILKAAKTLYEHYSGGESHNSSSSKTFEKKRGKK

[3] = Cell cycle arrest in human HCT116 cells assessed as 8N cells at 0.1 uM measured at 48 hrs by flow cytometric analysis relative to control; assay type: functional, cell-based; details: HCT-116
In short: (§1)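 HCT116 cells in 6-well plates were exposed to compound or DMSO for 48 h at 37 °C, 5% CO₂. Cells were trypsinized, fixed in cold 70% ethanol and stained overnight at 4 °C with 50 μg/mL propidium iodide plus RNaseA. DNA content was read by flow cytometry, and 8N and 16N fractions were normalized to the DMSO control.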

HCT-116 [4] = assay: Cytotoxicity against human HCT116 cells assessed as decrease in cell viability after 24 hrs; assay type: functional, cell-based
[5] = Cell cycle arrest in human HCT116 cells assessed as 16N cells at 3 uM measured at 48 hrs by flow cytometric analysis relative to control; assay type: functional, cell-based; details: HCT-116; in short: as §1
[6] = Cell cycle arrest in human HCT116 cells assessed as 16N cells at 0.5 uM measured at 48 hrs by flow cytometric analysis relative to control; assay type: functional, cell-based; details: HCT-116; in short: as §1
[7] = Induction of apoptosis in human HCT116 cells assessed as upregulation of phospho-H2AX level after 24 hrs; assay type: functional, cell-based; details: HCT-116
[8] = Cell cycle arrest in human HCT116 cells assessed as 16N cells at 1 uM measured at 48 hrs by flow cytometric analysis relative to control; assay type: functional, cell-based; details: HCT-116; in short: as §1
[9] = Cell cycle arrest in human HCT116 cells assessed as 8N cells at 3 uM measured at 48 hrs by flow cytometric analysis relative to control; assay type: functional, cell-based; details: HCT-116; in short: as §1
[10] = Cell cycle arrest in human HCT116 cells assessed as 16N cells at 0.2 uM measured at 48 hrs by flow cytometric analysis relative to control; assay type: functional, cell-based; details: HCT-116; in short: as §1
[11] = Cell cycle arrest in human HCT116 cells assessed as 16N cells at 0.1 uM measured at 48 hrs by flow cytometric analysis relative to control; assay type: functional, cell-based; details: HCT-116; in short: as §1
HCT-116 [12] = assay: Induction of cytokinesis with gain or loss in chromosomes in human HCT116 cells at 500 nM after 28 hrs by DAPI-staining based fluorescence microscopic analysis; assay type: functional, cell-based
[13] = Cell cycle arrest in human HCT116 cells assessed as 8N cells at 0.05 uM measured at 48 hrs by flow cytometric analysis relative to control; assay type: functional, cell-based; details: HCT-116; in short: as §1
[14] = Cell cycle arrest in human HCT116 cells assessed as 8N cells at 0.5 uM measured at 48 hrs by flow cytometric analysis relative to control; assay type: functional, cell-based; details: HCT-116; in short: as §1
HCT-116 [15] = assay: Induction of apoptosis in human HCT116 cells assessed as induction of PARP cleavage after 24 hrs; assay type: functional, cell-based
[16] = Cell cycle arrest in human HCT116 cells assessed as 16N cells at 0.05 uM measured at 48 hrs by flow cytometric analysis relative to control; assay type: functional, cell-based; details: HCT-116; in short: as §1
[17] = Cell cycle arrest in human HCT116 cells assessed as 8N cells at 1 uM measured at 48 hrs by flow cytometric analysis relative to control; assay type: functional, cell-based; details: HCT-116; in short: as §1
[18] = Induction of apoptosis in human HCT116 cells assessed as upregulation of p53 level after 24 hrs; assay type: functional, cell-based; details: HCT-116
[19] = Cell cycle arrest in human HCT116 cells assessed as 8N cells at 0.2 uM measured at 48 hrs by flow cytometric analysis relative to control; assay type: functional, cell-based; details: HCT-116; in short: as §1
[20] = Antitumor activity against human HCT116 cells xenografted in athymic CD1 nude mouse assessed as tumor growth inhibition at 100 mg/kg, po qd administered for 21 days measured 3 times per week during compound dosing relative to vehicle-treated control; assay type: functional; details: HCT-116, 504 h, read-out: TGI
In short: (§2)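 HCT116 cells (5 million) were injected subcutaneously into the right flank of 6–8 week old female athymic CD-1 nude mice. At a mean tumor volume of 80–120 mm³, mice were randomized (n = 8). Dosing was oral, daily for 21 days, in 10% NMP/40% PEG400/50% DI water, at the MTD and ~2/3 MTD. Tumors were measured three times weekly, volume x²y/2, and TGI was taken against vehicle.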

[21] = Cytotoxicity against human OVCAR3 cells after 5 days by sulforhodamine B assay; assay type: functional, OVCAR-3
[22] = Toxicity in po dosed athymic CD1 nude mouse assessed as body weight loss in excess 20% and deemed moribund administered as qd for 21 days measured 3 times per week during compound dosing; assay type: organism-based; details: in vivo
[23] = biological target: Aurora kinase B/Inner centromere protein (Homo sapiens, UniProt Q96GD4); assay: Inhibition of AURKB/INCENP (unknown origin) preincubated for 15 mins prior to ATP addition by FRET-based homogenous assay; assay type: protein-complex assay
In short: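 The enzyme was AURKB/INCENP in a FRET-based homogeneous assay run to kit specifications, with ATP at 128 μM. […] Each IC50 came from a single determination, reported with its standard fitting error.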

[24] = AUCinfinity in Sprague-Dawley rat at 5 mg/kg, po by LC-MS/MS analysis; assay type: ADME, organism-based; parameters: time infinity, dose 5 mg/kg, route oral; details: plasma
[25] = Clearance in Sprague-Dawley rat at 1 mg/kg, iv by LC-MS/MS analysis; assay type: ADME, organism-based; parameters: dose 1 mg/kg, route intravenous; details: in vivo
[26] = AUCinfinity in Sprague-Dawley rat at 1 mg/kg, iv by LC-MS/MS analysis; assay type: ADME, organism-based; parameters: time infinity, dose 1 mg/kg, route intravenous; details: plasma
Mus musculus [27] = assay: AUCinfinity in athymic CD1 nude mouse at 10 mg/kg, po by LC-MS/MS analysis; assay type: ADME, organism-based, Plasma; parameters: time infinity, dose 10 mg/kg, route oral; details: in vivo
MDA-MB-468 = assay: Cytotoxicity against human MDA-MB-468 cells after 5 days by sulforhodamine B assay; assay type: functional
In short: (§3)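 Cancer lines were seeded at 800–6000 cells per well according to growth rate, 24 h before compound overlay. After culture, cells were fixed in situ and stained with sulforhodamine B. GI50 values were derived by curve fitting.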

[28] = Oral bioavailability in Sprague-Dawley rat at 5 mg/kg by LC-MS/MS analysis; assay type: ADME, organism-based; details: in vivo
Cytochrome P450 3A4 = Cytochrome P450 3A4 (Homo sapiens, UniProt P08684); assay: Inhibition of human CYP3A4 using BFC as substrate preincubated for 10 mins followed by enzyme/substrate addition measured after 30 mins by fluorescence assay; assay type: ADME
Mus musculus [29] = assay: Cmax in athymic CD1 nude mouse at 10 mg/kg, po by LC-MS/MS analysis; assay type: ADME, organism-based; parameters: dose 10 mg/kg, route oral; details: in vivo
[30] = Antitumor activity against human HCT116 cells xenografted in athymic CD1 nude mouse assessed as tumor growth inhibition at 150 mg/kg, po qd administered for 21 days measured 3 times per week during compound dosing relative to vehicle-treated control; assay type: functional; details: HCT-116, 504 h, read-out: TGI; in short: as §2
[31] = biological target: T1, Dual specificity protein kinase TTK; assay: Inhibition of amino terminal GST-fused full length human TTK using His6-SUMO-TTK-N as substrate preincubated for 15 mins prior to ATP addition by indirect ELISA detection system
[32] = Half life in Sprague-Dawley rat at 1 mg/kg, iv by LC-MS/MS analysis; assay type: ADME, organism-based; parameters: dose 1 mg/kg, route intravenous; details: in vivo
[33] = Cytotoxicity against human HCT116 cells after 5 days by sulforhodamine B assay; assay type: functional, HCT-116; in short: as §3
Liver microsome = assay: Half life in rat liver microsomes at 1 uM by LC-MS analysis; assay type: ADME; details: microsomes, 1 µM
Liver = assay: Half life in mouse liver microsomes at 1 uM by LC-MS analysis; assay type: ADME; details: microsomes, 1 µM

Chain of Aurora kinase B/Inner centromere protein (Q96GD4 whole entry): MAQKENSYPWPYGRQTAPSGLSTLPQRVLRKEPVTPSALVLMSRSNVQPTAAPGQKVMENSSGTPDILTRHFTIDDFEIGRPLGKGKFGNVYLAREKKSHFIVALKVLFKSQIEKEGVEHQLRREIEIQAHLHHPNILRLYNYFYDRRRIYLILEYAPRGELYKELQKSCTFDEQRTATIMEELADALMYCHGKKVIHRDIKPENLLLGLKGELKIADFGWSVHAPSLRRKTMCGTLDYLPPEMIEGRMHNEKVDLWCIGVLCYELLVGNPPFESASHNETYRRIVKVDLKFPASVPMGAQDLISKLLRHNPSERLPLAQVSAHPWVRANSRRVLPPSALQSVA
Chain of Aurora kinase B/Inner centromere protein (Q9NQS7 whole entry, further chain): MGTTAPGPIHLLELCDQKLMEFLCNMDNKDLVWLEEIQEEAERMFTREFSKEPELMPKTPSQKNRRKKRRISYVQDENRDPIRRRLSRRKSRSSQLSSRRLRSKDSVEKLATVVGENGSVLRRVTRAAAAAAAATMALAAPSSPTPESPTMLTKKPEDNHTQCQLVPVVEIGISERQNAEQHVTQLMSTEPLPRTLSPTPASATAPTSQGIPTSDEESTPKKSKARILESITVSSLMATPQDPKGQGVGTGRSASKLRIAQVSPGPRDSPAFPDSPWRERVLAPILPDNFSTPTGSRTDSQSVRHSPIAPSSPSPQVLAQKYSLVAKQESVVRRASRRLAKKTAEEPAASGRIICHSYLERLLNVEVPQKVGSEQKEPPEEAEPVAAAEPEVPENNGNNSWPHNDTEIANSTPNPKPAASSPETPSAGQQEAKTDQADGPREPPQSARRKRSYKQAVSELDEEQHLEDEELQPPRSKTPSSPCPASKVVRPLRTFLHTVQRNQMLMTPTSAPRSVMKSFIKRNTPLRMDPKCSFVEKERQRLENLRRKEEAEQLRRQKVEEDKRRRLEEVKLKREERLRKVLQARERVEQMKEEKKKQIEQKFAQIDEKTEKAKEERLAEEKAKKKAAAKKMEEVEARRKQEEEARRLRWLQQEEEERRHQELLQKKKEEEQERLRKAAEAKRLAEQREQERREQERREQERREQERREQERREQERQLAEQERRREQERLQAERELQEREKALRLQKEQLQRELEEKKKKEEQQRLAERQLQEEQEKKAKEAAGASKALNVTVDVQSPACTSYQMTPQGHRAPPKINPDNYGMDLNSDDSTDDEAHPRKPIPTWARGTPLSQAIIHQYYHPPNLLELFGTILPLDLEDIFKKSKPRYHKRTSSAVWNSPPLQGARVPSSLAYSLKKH
Chain of Cytochrome P450 3A4 (P08684 whole entry): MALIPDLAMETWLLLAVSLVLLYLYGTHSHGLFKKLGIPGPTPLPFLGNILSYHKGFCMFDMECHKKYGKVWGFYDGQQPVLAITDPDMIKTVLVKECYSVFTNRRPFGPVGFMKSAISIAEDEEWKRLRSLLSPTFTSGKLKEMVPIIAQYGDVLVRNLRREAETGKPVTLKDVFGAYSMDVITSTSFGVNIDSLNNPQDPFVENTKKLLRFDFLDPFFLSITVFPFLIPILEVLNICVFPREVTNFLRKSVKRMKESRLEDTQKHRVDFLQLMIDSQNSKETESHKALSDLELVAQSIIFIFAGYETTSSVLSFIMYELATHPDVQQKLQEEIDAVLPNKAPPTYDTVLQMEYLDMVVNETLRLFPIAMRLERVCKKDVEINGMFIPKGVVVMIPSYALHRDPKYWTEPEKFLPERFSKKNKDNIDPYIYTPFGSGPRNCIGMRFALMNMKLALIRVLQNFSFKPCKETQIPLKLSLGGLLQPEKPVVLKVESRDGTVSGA

## Cc1cc(N2CCOCC2)ccc1Nc1nc(NC2CCCCC2)c2nc[nH]c2n1
[1]
  inhibition in vivo at 30 mg/kg: 49%

## CC(C)(O)CNc1cc(NC2CCCCC2)nn2c(-c3ccc(C(=O)NC4CC4)cc3)cnc12
[2]
  pIC50: 7.89

## O=C(N[C@@H](c1ccccn1)C1CC1)c1ccc2[nH]nc(-c3ccc(N4[C@H]5CC[C@H]4CC(O)C5)cc3)c2c1 (stereo in doubt; 75)
[3]
  Activity: 1.8%
HCT-116 [4]
  Activity: Active
[5]
  Activity: 2.9%
[6]
  Activity: 2.7%
[7]
  Activity: Active
[8]
  Activity: 2.3%
[9]
  Activity: 9.4%
[10]
  Activity: 1.4%
[11]
  Activity: 0.2%
HCT-116 [12]
  Activity: Active
[13]
  Activity: 1%
[14]
  Activity: 8.3%
HCT-116 [15]
  Activity: Active
[16]
  Activity: 0%
[17]
  Activity: 7.9%
[18]
  Activity: Active
[19]
  Activity: 5.8%

## O=C(N[C@H](c1ccccn1)C1CC1)c1ccc2[nH]nc(-c3ccc(N4[C@H]5CC[C@H]4CC(O)C5)cc3)c2c1 (stereo in doubt; 86)
[20]
  inhibition in vivo at 100 mg/kg: 5%
[21]
  GI50: 0.17 µM
[22]
  MTD at 504 h: 150 mg/kg
[23]
  pIC50: 6.10
[24]
  AUC(0-inf): 0.43 µg·h/mL
[25]
  clearance: 2.76 L/h/kg
[26]
  AUC(0-inf): 0.36 µg·h/mL
Mus musculus [27]
  AUC: 1.6 µg·h/mL
MDA-MB-468
  GI50: 0.09 µM
[28]
  bioavailability: 24%
Cytochrome P450 3A4
  pIC50: 5.77
Mus musculus [29]
  Cmax: 0.8 µg/mL
[30]
  inhibition in vivo at 150 mg/kg: 53%
[31]
  pIC50: 8.80
[32]
  half-life: 54 min

## O=C(N[C@H](c1ccccn1)C1CCCC1)c1ccc2[nH]nc(-c3ccc(N4[C@H]5CC[C@H]4CC(O)C5)cc3)c2c1 (stereo in doubt; 88)
[33]
  GI50: 0.038 µM
Liver microsome
  t1/2: 21 min
[21]
  GI50: 0.13 µM
[23]
  pIC50: 5.18
Liver
  t1/2: 35 min
MDA-MB-468
  GI50: 0.074 µM
Cytochrome P450 3A4
  pIC50: 6.10
[31]
  pIC50: 8.74
